Data set [1] in a line: AUC (0 to 42 days) in Paua New Guinean children with uncomplicated malaria at 10 mg/kg daily for 3 days. The conditions noted are these: human, plasma. More on the design: time < 1008 hr, dose 10 mg/kg. Type of data set: ADME, organism-based. In outline: (§1)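 Children aged 5–10 y with uncomplicated malaria took oral CQ at 10 mg base/kg daily at 0, 24 and 48 h, with single-dose SP given alongside the first dose, without fasting. Heparin plasma was sampled serially to day 42, stored at −80°C, extracted with t-butyl methyl ether, and measured by HPLC-UV at 340 nm. Two-compartment model fitting used 1/y2 weighting.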

Data set [2] can be described thus: Volume of distribution at steady state with respect to bioavailability in Paua New Guinean children with uncomplicated malaria at 10 mg/kg daily for 3 days. Type of data set: ADME, organism-based. The note with it: human, in vivo, read-out: Vc/F. In outline:
as §1

Data set [3] in a line: Elimination half life in Paua New Guinean children with uncomplicated malaria at 10 mg/kg daily for 3 days. The class given is ADME, organism-based. More on the design: dose 10 mg/kg. The conditions noted are these: human, in vivo, read-out: beta t1/2 (converted). In outline:
as §1

Data set [4] deals with Homo sapiens. The experiment in a line: Tlag in Paua New Guinean children with uncomplicated malaria at 10 mg/kg daily for 3 days. The note with it: in vivo, 72 h. Type of data set: ADME, organism-based. Also on record: dose 10 mg/kg. In outline: as §1
For data set [5], the system named is Homo sapiens. Nature of the data set: AUC (0 to infinity) in Paua New Guinean children with uncomplicated malaria at 10 mg/kg daily for 3 days. The class given is ADME, organism-based, Plasma. Also on record: time infinity, dose 10 mg/kg. The conditions noted are these: in vivo, 72 h. In outline:
as §1

The nature of data set [6]: Apparent clearance with respect to bioavailability in human. The class given is ADME, organism-based. The note with it: in vivo.
The nature of data set [7]: Apparent clearance with respect to bioavailability in human with malaria. The class given is ADME, organism-based. The conditions noted are these: in vivo.
A short description of data set [8]: AUC (0 to infinity) in Paua New Guinean children with uncomplicated malaria. The class given is ADME, organism-based. Also on record: time infinity. The conditions noted are these: human, plasma.
Data set [9] deals with Plasmodium falciparum. The experiment in a line: Antiplasmodial activity against chloroquine-sensitive Plasmodium falciparum. Type of data set: functional, organism-based.
Data set [10] has as its system Plasmodium falciparum. Nature of the data set: Antiplasmodial activity against chloroquine-resistant Plasmodium falciparum. Type of data set: functional, organism-based.
Data set [11] in a line: AUC (0 to 42 days) in Paua New Guinean children with uncomplicated malaria. The class given is ADME, organism-based. The note with it: human, plasma. Also on record: time < 1008 hr.
Data set [12] can be described thus: Elimination half life in Paua New Guinean children with uncomplicated malaria. The class given is ADME, organism-based. The conditions noted are these: human, in vivo; read-out: beta t1/2 (converted).
Data set [13] relates to Homo sapiens. The experiment in a line: Tlag in Paua New Guinean children with uncomplicated malaria at 20 mg/kg daily for 3 days. Also on record: dose 20 mg/kg. The note with it: in vivo, 72 h. The class given is ADME, organism-based. In outline:
(§2)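 Children aged 5–10 y with uncomplicated malaria were given oral DHA-PQ at PQ phosphate 20 mg/kg (11.5 mg base/kg) daily at 0, 24 and 48 h, swallowed with water, without fasting. Sampling was serial to day 42. Heparin plasma was stored at −80°C, extracted with hexane-isoamyl alcohol, and assayed by HPLC with UV detection at 340 nm. Parameters came from a two-compartment model with 1/y2 weighting.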

The species named for data set [14] is Homo sapiens. Nature of the data set: Volume of distribution at steady state with respect to bioavailability in human after fat meal using non-compartmental analysis. The class given is ADME, organism-based. The note with it: in vivo.
Data set [15] is described as follows: Volume of distribution at steady state with respect to bioavailability in Vietnamese human. The class given is ADME, organism-based. The conditions noted are these: in vivo, read-out: Vc/F.
Data set [16] is described as follows: Apparent clearance with respect to bioavailability in Vietnamese human. The class given is ADME, organism-based. The note with it: in vivo.
The nature of data set [17]: Volume of distribution at steady state with respect to bioavailability in Cambodian children with malaria. The class given is ADME, organism-based. The conditions noted are these: human, in vivo; read-out: Vc/F.
A short description of data set [18]: AUC (0 to 42 days) in Paua New Guinean children with uncomplicated malaria at 20 mg/kg daily for 3 days. The note with it: human, plasma. Type of data set: ADME, organism-based. Also on record: time < 1008 hr, dose 20 mg/kg. In outline: as §2
Data set [19] is described as follows: Elimination half life in Paua New Guinean children with uncomplicated malaria at 20 mg/kg daily for 3 days. The class given is ADME, organism-based. Also on record: dose 20 mg/kg. The note with it: human, in vivo, read-out: beta t1/2 (converted). In outline: as §2
A short description of data set [20]: Volume of distribution at steady state with respect to bioavailability in Paua New Guinean children with uncomplicated malaria at 20 mg/kg daily for 3 days. Type of data set: ADME, organism-based. The conditions noted are these: human, in vivo, read-out: Vc/F. In outline:
as §2

A short description of data set [21]: Apparent clearance with respect to bioavailability in human after fat meal using non-compartmental analysis. The class given is ADME, organism-based. The conditions noted are these: in vivo.
Data set [22] is described as follows: AUC (0 to infinity) in Paua New Guinean children with uncomplicated malaria at 20 mg/kg daily for 3 days. Type of data set: ADME, organism-based. The note with it: human, plasma. More on the design: time infinity, dose 20 mg/kg. In outline:
as §2

A short description of data set [23]: Apparent clearance with respect to bioavailability in human after fasting using non-compartmental analysis. The conditions noted are these: in vivo. The class given is ADME, organism-based.
Data set [24] in a line: Elimination half life in Cambodian children with malaria. Type of data set: ADME, organism-based. The conditions noted are these: human, in vivo; read-out: beta t1/2 (converted).
Data set [25] is described as follows: Apparent clearance with respect to bioavailability in Paua New Guinean children with uncomplicated malaria at 20 mg/kg daily for 3 days. Type of data set: ADME, organism-based. The conditions noted are these: human, in vivo. In outline:
as §2

The record followed here is ChEMBL document CHEMBL1151466 (Antimicrob Agents Chemother, 2008).

Turning to `CCN(CC)CCCC(C)Nc1ccnc2cc(Cl)ccc12` (configuration not stated) [CHLOROQUINE], in data set [1], the AUC (in general, the area under the concentration-time curve, a measure of exposure) at 1008 h came out at 117 µM·h. Besides, the Vd/F in data set [2] was 154 L/kg. Further, the half-life in [3] is 9.71 days. This molecule also came in with a Tlag in the data set with Homo sapiens [4] of 0.55 h. The molecule also registered an exposure (AUC) with Homo sapiens [5] of 122.5 µM·h. Moreover, the CL/F in data set [6] and in [7] was 2.17 mL/min/kg each time.

Regarding `CCNCCCC(C)Nc1ccnc2cc(Cl)ccc12` (configuration not stated) [DESETHYLCHLOROQUINE], the AUC(0-inf) (commonly total exposure, with the tail of the curve extrapolated) in data set [8] worked out at 98.5 µM·h. The IC50 (usually the concentration at which inhibition is half-maximal) with Plasmodium falciparum [9] was determined as 0.0178 µM; with Plasmodium falciparum [10], 0.0374 µM. Also, the AUC(0-t) – broadly, the area under the concentration-time curve up to a stated or last time point – at 1008 h in data set [11] was 83.6 µM·h. The half-life in data set [12] was 12.1 days.

Molecule `Clc1ccc2c(N3CCN(CCCN4CCN(c5ccnc6cc(Cl)ccc56)CC4)CC3)ccnc2c1` [PIPERAQUINE] returned a Tlag with Homo sapiens [13] of 0.89 h. This molecule also had a Vc/F in the data set listed under Homo sapiens [14] of 365 L/kg. Moreover, the Vd/F is 103 L/kg in data set [15], 614 L/kg in data set [17] and 431 L/kg in [20]. The CL/F (usually clearance divided by bioavailability, as obtained after extravascular dosing) in data set [16] was 16.2 mL/min/kg; in data set [21] it was 10 mL/min/kg; in data set [23], 19 mL/min/kg; in data set [25], 14.2 mL/min/kg. This molecule also registered an AUC at 1008 h in [18] of 76.4 µM·h. The IC50 is 0.0355 µM in the data set on Plasmodium falciparum [9] and 0.0407 µM with Plasmodium falciparum [10]. In addition, the values for the half-life in [19] and in [24] were 17.2 days and 13.5 days, respectively. In [22], this molecule registered an AUC(0-inf) of 87.4 µM·h.
